This note sets out measurements from PubChem BioAssay AID602223 (Southern Research Specialized Biocontainment Screening …, 2012).

For orientation: IC50 means the concentration that gives 50% inhibition.

Records with an inconclusive call do not appear. Activity calls are given as the source filed them.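 How the source made its calls: active means inhibition of 30% or more at any tested concentration; inactive means the rest, inconclusive results apart.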

For one test, the target named is M1-family alanyl aminopeptidase (Plasmodium falciparum 3D7). In words: malaria M1 alanyl aminopeptidase inhibitors – biochemical, QFRET, H-Leu-NHMec substrate, set 2, selectivity assay for PfM17LAP inhibitor project, dose response (AID 602223). As to conditions: recombinant PfM1AAP, H-Leu-NHMec fluorogenic cleavage. An outline of the steps: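 Material: purified recombinant P. falciparum M1 aminopeptidase; Medium: Tris buffer, pH 7.5, containing CoCl2; Also added: fluorogenic NHMec-releasing peptide substrate, 0.1 mM final; Incubation: 90 min enzyme reaction at room temperature; Detection: fluorescence of liberated NHMec, excitation 370 nm, emission 460 nm; Read-out: IC50 from dose-response curve fit, top and bottom fixed.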
Take `CCCCOc1ccc(C(=O)NO)cc1`: the IC50 was 99.1 µM.

For `CCCCCCCCCC(=O)NO`, the IC50 is 13.3 µM.

On to `O=C(Cc1ccc2c(c1)CCCC2)NO`, for which the IC50 is 1.41 µM.

In the case of `O=C(Cc1ccc(OCc2ccccc2)cc1)NO`, the IC50 was 2.89 µM.

As for `CC(C)COc1ccc(CC(=O)NO)cc1`, the IC50 is 23.2 µM.

`COc1ccc(CC(=O)NO)cc1`: the IC50 is 4.58 µM.

For `Cc1ccc(CC(=O)NO)cc1`, the IC50 is 5.77 µM.

Turning to `CCCCc1ccc(CC(=O)NO)cc1`, the IC50 was 2.57 µM.

In the case of `CCCCOc1ccc(CC(=O)NO)cc1`, the IC50 is 14 µM.

In the case of `O=C(Cc1ccc(Oc2ccccc2)cc1)NO`, the IC50 was 5.45 µM.

With `CCOc1ccc(CC(=O)NO)cc1`, the IC50 is 7 µM.

Regarding `COc1ccc(CCCC(=O)NO)cc1`, the IC50 is 95.8 µM.

The same test, now with this note: recombinant PfM1AAP, H-Leu-NHMec fluorogenic cleavage; at 100 µM (top of the series).
Take `CCCOc1ccc(CC(=O)OC)cc1`: the inhibition entry is “inactive”.

Consider `CC(C)(C(=O)NO)c1ccccc1`, for which the inhibition result is “inactive”.

As for `CCCCOc1ccc(CNc2c(N(O)Cc3ccccc3)c(=O)c2=O)cc1`, the inhibition entry is “inactive”.

Turning to `CCCCOc1ccc(CC(=O)O)cc1`, the inhibition entry is “inactive”.

With `CN(O)C(=O)Cc1ccc(OCc2ccccc2)cc1`, the inhibition entry was “inactive”.

On to `CCCCOc1ccc(CC(=O)N(C)O)cc1`, for which the inhibition result is “inactive”.

Turning to `COC(=O)Cc1ccc(OCCN(C)C)cc1`, the inhibition entry was “inactive”.

Consider `CCCCOc1ccc(CNc2c(N(C)O)c(=O)c2=O)cc1`, for which the inhibition result is “inactive”.
